The values that follow come from ChEMBL document CHEMBL1124236, “Homoallylic amines related to zimeldine. A comparative study on neuronal serotonin and norepinephrine reuptake based on conformational analysis” (J Med Chem, 1988).

The species entered for experiment [1] is Rattus norvegicus. In words: In vitro inhibition of the accumulation of (-)-[3H]Norepinephrine in synaptosomes from the rat brain cortex. It is filed as functional.
The nature of experiment [2]: Selectivity expressed as ratio between NE and 5-HT uptake inhibition in rat synaptosomes. Format: functional, subcellular. The following applies: Brain.
Experiment [3] has as its system Mus musculus. The experiment is described as follows: Ex vivo inhibition of the accumulation of (-)-[3H]Norepinephrine in slices from the middle part of the mouse brain. (i.p.). It is filed as functional. The following applies: ip. The method, boiled down:
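Compound given i.p.; mice killed 60 min later. Brain slices (about 1 mm) preincubated 5 min at 37 °C in Krebs-Henseleit buffer with 1 × 10^-4 M pargyline, glucose, ascorbate and EDTA under 6.5% CO2/O2. Then 5 min with 1 × 10^-7 M [3H]NE plus 1 × 10^-7 M [14C]-5-HT, counted by double labelling. Active uptake is the cocaine-sensitive (5 × 10^-4 M) part. 3–4 doses, 4 mice/dose; ED50 from semilog plots.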

Experiment [4] is described as follows: Selectivity expressed as ratio between NE and 5-HT uptake inhibition in mouse brain slices. Format: functional.
The species entered for experiment [5] is Mus musculus. In words: In vitro inhibition of the accumulation of (-)-[3H]Norepinephrine in slices from the middle part of the mouse brain. Format: functional.

Take `CNC/C=C(/c1ccc(Br)cc1)c1cccnc1` [NOMELIDINE]: the IC50 in experiment [1] worked out at 240 nM. Besides, in experiment [2], the Ratio was determined as 6.3. The compound further registered an ED50 in experiment [3] of over 102 µmol/kg.
The compound `CN(C)C/C=C(/c1ccc(Br)cc1)c1cccnc1` [ZIMELDINE] gave an IC50 in experiment [1] of 3200 nM. For the same compound, in experiment [2], the Ratio came to 32. Moreover, the ED50 in experiment [3] was over 98 µmol/kg.
For `CN(C)CCC=C1c2ccccc2CCc2ccccc21` [AMITRIPTYLINE], the half-maximal inhibitory concentration (IC50) in experiment [1] is 61 nM; in experiment [5] it was 5400 nM. Besides, the Ratio was 0.19 in experiment [2] and 1.9 in experiment [4]. The compound also returned an ED50 in experiment [3] of 114 µmol/kg.
As to `CNCC/C=C(\c1ccc(Br)cc1)c1cccnc1`, the IC50 was 1000 nM in experiment [1] and 250 nM in experiment [5]. In addition, the Ratio in experiment [2] was determined as 0.71; in experiment [4], 2.1. This compound also returned a 50% effective dose (ED50) in experiment [3] of 98 µmol/kg.
`CN(C)C/C=C(\c1ccc(Br)cc1)c1cccnc1`: in experiment [1], it took 150 nM to reach half-maximal inhibition (IC50). Further, the Ratio in experiment [2] is 0.68. The 50% effective dose (ED50) in experiment [3] was found to be 25 µmol/kg.
`CNCC/C=C(/c1ccc(Br)cc1)c1cccnc1`: the values for the IC50 in experiment [1] and in experiment [5] were 6600 nM and over 25000 nM, respectively. In addition, the Ratio was 28 in experiment [2] and over 50 in experiment [4]. In addition, in experiment [3], the 50% effective dose (ED50) was over 98 µmol/kg.
For `CN(C)CC/C=C(/c1ccc(Br)cc1)c1cccnc1` the same measures were 22500 nM, over 24000 nM, 45, over 27 and over 95 µmol/kg.
As for `CN(C)CC/C=C(\c1ccc(Br)cc1)c1cccnc1`, the concentration for half-maximal inhibition (IC50) in experiment [1] turned out to be 1400 nM; in experiment [5], 7800 nM. For the same compound, the Ratio was 0.54 in experiment [2] and 1.1 in experiment [4]. In addition, the ED50 in experiment [3] was 95 µmol/kg.
Taken in the same sequence, the figures for `CNCCC=C1c2ccccc2CCc2ccccc21` [NORTRIPTYLINE] were 7 nM, 500 nM, 0.0035, 0.075 and 67 µmol/kg.
`CNC/C=C(\c1ccc(Br)cc1)c1cccnc1` [NORZIMELIDINE] had an IC50 in experiment [1] of 4.6 nM. Further, the Ratio in experiment [2] is 0.058. This compound had a 50% effective dose (ED50) in experiment [3] of 25 µmol/kg.
